A short description of series [1]: folding enthalpy; higher = less favourable; fluorescence melt of hairpins on a sequencing array, two-state fit. To be noted: sodium 0.088 M. The gist of the method: (§1)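 In 50 mM Na-HEPES pH 8.0 containing 25 mM NaCl, hairpins from the library on a sequenced MiSeq flow cell were imaged for Cy3 fluorescence at 2.5 °C steps up to 60 °C, with Cy3 and quencher oligos annealed. After normalisation to pre-quench Cy3 and to control constructs, two-state fits with bootstrapping gave melting temperature and folding enthalpy. Four replicates were combined by inverse-variance weighting, and fitted temperatures were shifted up by 9.35 °C to match UV melts.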

Series [2] in a line: melting temperature; fluorescence melt of hairpins on a sequencing array, two-state fit, raised by 9.35 °C to match UV melts. To be noted: sodium 0.088 M. In outline: as §1

For GAAGCCGAAAGGCATTTC ((((((....)))..))), in series [1], the folding enthalpy is -6.75 kcal/mol. Moreover, the Tm in series [2] is 25.9 °C.
As to GAAGCCGAAAGGCCCTTC ((((((....)))..))), in series [1], the folding enthalpy was -11.8 kcal/mol. Also, in series [2], the Tm turned out to be 31.3 °C.
As to GAAGCCGAAAGGCTCTTC ((((((....)))..))), the folding enthalpy in series [1] is -20.8 kcal/mol. For the same sequence, in series [2], the Tm stood at 56.6 °C.
In the case of GAAGCCGGAAACGACTTC ((((.((....)).)))), the folding enthalpy in series [1] is -34.4 kcal/mol. For the same sequence, in series [2], the Tm stood at 46 °C.
For the sequence GAAGCCGGAAACGGTTTC (((.(((....))).))), the folding enthalpy in series [1] is -40.2 kcal/mol. Moreover, the Tm in series [2] was 49.9 °C.
Regarding GAAGCTGGAAACAGCTTC (((((((....))))))), the folding enthalpy in series [1] is -40.9 kcal/mol. The Tm in series [2] was 62.7 °C.
As for GAAGGACGAAAGTCTTC (((.(((....)))))), the folding enthalpy in series [1] is -14.7 kcal/mol. Further, the Tm in series [2] came out at 39.8 °C.
With GAAGGAGGAAACTCCTCC (.(((((....))))).), in series [1], the folding enthalpy was -12.7 kcal/mol. For the same sequence, the Tm in series [2] amounted to 40.9 °C.
Taken in the same sequence, the figures for GAAGGAGGAAACTCTTTC (((.(((....))).))) were -20.7 kcal/mol and 31.6 °C.
GAAGGAGGAAACTTCTTC ((((.((....)).)))): in series [1], the folding enthalpy was -35.7 kcal/mol. Also, the Tm in series [2] amounted to 46.8 °C.
Regarding GAAGGCGAAAGCCAATTC ((((((....)))..))), in series [1], the folding enthalpy was -11.2 kcal/mol. In series [2], the Tm was determined as 39.5 °C.
Taken in the same sequence, the figures for GAAGGCGAAAGCCAGTTC ((((((....)))..))) were -10.2 kcal/mol and 29.7 °C.
For GAAGGCGGAAACGCCCTC ((.((((....)))).)), in that order: -8.85 kcal/mol and 35.1 °C.
As for GAAGGCGGAAACGCCTCC (.(((((....))))).), in series [1], the folding enthalpy is -8.57 kcal/mol. The Tm in series [2] is 42.3 °C.
In the case of GAAGGGCCGAAAGGCTTC (((..(((....)))))), the folding enthalpy in series [1] is -7.08 kcal/mol. For the same sequence, the Tm in series [2] was determined as 23 °C.
GAAGGGCGAAAGCCGTTC (((.(((....))).))): in series [1], the folding enthalpy is -22.7 kcal/mol. The Tm in series [2] was determined as 56.6 °C.
For the sequence GAAGGGCGAAAGCCTTTC (((.(((....))).))), the folding enthalpy in series [1] was -17.9 kcal/mol. Moreover, in series [2], the Tm is 49.4 °C.
For the sequence GAAGGGGCGAAAGCCTTC (((..(((....)))))), in series [1], the folding enthalpy is -9.14 kcal/mol. Also, in series [2], the Tm amounted to 35.2 °C.
Turning to GAAGGTGAAAACCTTC ((((((....)))))), the folding enthalpy in series [1] is -28.7 kcal/mol. For the same sequence, the Tm in series [2] came to 57.2 °C.
For GAAGTAGAAATACTTC ((((((....)))))), in that order: -26.5 kcal/mol and 42.5 °C.
As for GAAGTCCGAAAGGATTC (((.(((....)))))), in series [1], the folding enthalpy is -14.1 kcal/mol. Moreover, the Tm in series [2] turned out to be 33.8 °C.
Regarding GAAGTCGAAAGACTTC ((((((....)))))), the folding enthalpy in series [1] is -34.2 kcal/mol. Also, in series [2], the Tm came out at 65.7 °C.
GAAGTCGGAAACGACTCC (.(((((....))))).): in series [1], the folding enthalpy is -13.2 kcal/mol. Moreover, the Tm in series [2] was 41.3 °C.
Turning to GAAGTCGGAAACGATTTC (((.(((....))).))), the folding enthalpy in series [1] was -30.6 kcal/mol. For the same sequence, in series [2], the Tm is 44.2 °C.
Consider GAAGTCGGAAACGGTTTC (((..((....))..))), for which the folding enthalpy in series [1] is -8.25 kcal/mol. The Tm in series [2] is 28.4 °C.
For GAATAAGGAAACTTATTC (((((((....))))))), in series [1], the folding enthalpy is -33.5 kcal/mol. Moreover, the Tm in series [2] was found to be 44.6 °C.
Take GAATACACGAAAGTGTTC (((..(((....)))))): the folding enthalpy in series [1] was -13.4 kcal/mol. In addition, the Tm in series [2] came to 27.3 °C.
On to GAATACCGAAAGGTCTTC (((.(((....))).))), for which the folding enthalpy in series [1] is -24.1 kcal/mol. The Tm in series [2] came out at 36.7 °C.
On to GAATACCGAAAGGTTTC (((.(((....)))))), for which the folding enthalpy in series [1] is -16.5 kcal/mol. Further, the Tm in series [2] worked out at 39.2 °C.
GAATACGAAAGTAGATTC ((((((....)))..))): the folding enthalpy in series [1] is -20.3 kcal/mol. Moreover, the Tm in series [2] was determined as 29.1 °C.

These data come from the array DNA melting data of Ke et al. (doi:10.1101/2024.01.08.574731).
